# Published values collected from several papers.
# Cell line: HeLa
# Observed: cell growth or viability
SMILES,method,time,endpoint,value
COc1cc2nnn(S(=O)(=O)c3ccc(N(C)C)cc3)c2cc1OC,XTT,72 h,IC50,55 µM
COC(=O)CNC(=O)C(=O)OC,,,CC50,> 1000 µM
COc1ccc(S(=O)(=O)Nc2cc(C#N)ccc2OS(=O)(=O)c2ccc(OC)cc2)cc1,XTT,72 h,IC50,77 µM
CCCCCCCCCc1cn(CCN2CCN(C(=O)c3c(C)nc4cc(C)ccn34)CC2)nn1,resazurin,,CC50,62.7 µM
CCOP(=O)(OCC)[C@@H]1C[C@H](n2cc(-c3ccccn3)nn2)ON1C,,72 h,CC50,> 250 µM
Cc1ccn2c(C(=O)N3CCN(Cc4cn(-c5ccc(F)c(Cl)c5)nn4)CC3)c(C)nc2c1,resazurin,,CC50,> 100 µM
CCOP(=O)(OCC)[C@@H]1C[C@@H](n2cc(Cn3ccc(NC(C)=O)nc3=O)nn2)ON1C (racemic),,72 h,CC50,> 250 µM
Cc1ccc(-n2cc(CN3CCN(C(=O)c4c(C)nc5ccc(Cl)cn45)CC3)nn2)cc1C,resazurin,,CC50,> 100 µM
CCOP(=O)(OCC)[C@@H]1C[C@H](n2cc(Cn3cnc4c(N)ncnc43)nn2)ON1C (relative stereo),,72 h,CC50,≥ 250 µM
COc1ccc(OC)c(NS(=O)(=O)c2ccc(OC)c([N+](=O)[O-])c2)c1,XTT,72 h,IC50,> 100 µM
CCOP(=O)(OCC)[C@@H]1C[C@H](n2cc(C(=O)OC)nn2)ON1C (relative stereo),,72 h,CC50,> 250 µM
COc1cc(NS(=O)(=O)c2ccc([N+](=O)[O-])cc2)cc(OC)c1,XTT,72 h,IC50,> 100 µM
CCCCCCCCCc1cn(CCN2CCN(C(=O)c3c(C)nc4ccc(Cl)cn34)CC2)nn1,resazurin,,CC50,> 100 µM
CNc1ccc(S(=O)(=O)Nc2ccc(OC)nc2)cc1,XTT,72 h,IC50,> 100 µM
Cc1ccn2c(C(=O)N3CCN(Cc4cn(-c5ccccc5)nn4)CC3)c(C)nc2c1,resazurin,,CC50,> 100 µM
CC(=O)O[C@H]1C(=O)[C@@]2(C)[C@H]([C@H](OC(=O)c3ccccc3)[C@]3(O)C[C@H](OC(=O)[C@H](O)[C@@H](NC(=O)c4ccccc4)c4ccccc4)C(C)=C1C3(C)C)[C@]1(OC(C)=O)CO[C@@H]1C[C@@H]2O,MTT,48 h,IC50,4.8 µM
CCOP(=O)(OCC)[C@@H]1C[C@H](n2cc(-c3nccn3C)nn2)ON1C,,72 h,CC50,> 250 µM
COc1ccc(NS(=O)(=O)c2ccc(N)cc2)cc1OC,XTT,72 h,IC50,> 100 µM
Cc1nc2ccc(Cl)cn2c1C(=O)N1CCN(Cc2cn(-c3cccc([N+](=O)[O-])c3)nn2)CC1,resazurin,,CC50,> 100 µM
